Test results reported in the RNAGym collection of RNA variant scans (doi:10.1126/science.aae0568).
Variants at the floor of the assay were thinned out.

B1: tRNA (parent)
chain: GUUCCGUUGGCGUAAUGGUAACGCGUCUCCCUCCUAAGGAGAAGACUGCGGGUUCGAGUCCCGUACGGAACG

Variants of: B1
Assay: yeast fitness relative to wild type (ratio to wild type); higher = fitter; tRNA-Arg(CCU), competitive growth, 37 C, YPD
Outline: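 A pool of Saccharomyces cerevisiae strains, each with a tRNA-Arg(CCU) gene variant at the native genomic locus, was competed in YPD at 37°C for 24 hours across six parallel replicates. The variants had been chemically synthesised at a 3% per-site mutation rate over 69 sites, and gene amplicons before and after competition were read by 100-nucleotide paired-end sequencing. Darwinian fitness relative to wild type rested on changes in genotype frequencies. Genotypes required ≥ 100 starting reads, and estimates < 0.5 were set to 0.5.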

Compared with GUUCCGUUGGCGUAAUGGUAACGCGACUCCCUCCUAAGGAGAAGACUGCGGGUUCGAGUCCCGUACGCGACG [U26A G68C A69G], GUUCCGUUGGCGUAAUGGUAACGCGCCUCCCUCCUGAGGAGAAGACUGCGGGUUCGAGUCCCGUACGGCACG [U26C A36G A69C] is higher in yeast fitness: 0.572 for the first, 0.736 for the second.

GUUCCGUUGGCGUAAUGGUAACGCGACUCCCUCCUAACGAGAAGACAGAGGGUUCGAGUCCCGUACGGAACG [U26A G38C U47A C49A] and GUUCCGUUGGCGUAAUGGUAACGCGCCUCCCUCCUCAGGAGAAGGCUGCGGGUCCGAGUCCCGUACGGAACG [U26C A36C A45G U54C] cannot be ordered by yeast fitness: ≤ 0.5 for the first, ≤ 0.5 for the second.

First: GUUCCGUUGGCGUAAUGGUAACGCGCCUCCCUCCUAAGGAGAAGGCUGCGGGUUAGAGUCCCGUAUGGAACG [U26C A45G C55A C66U]
Second: GUUCCGUUGGCGUAAUGGUAACGCGCUUCCCUCCUAAGGAGAAGACUGCGGGUUCGAGUCCUGUACGGAACG [U26C C27U C62U]
The yeast fitness of the first is lower: 0.701 for the first, 0.754 for the second.

Going from GUUCCGUUGGCGUAAUGGUAACGCGACUCCCUCCGAUGGAGAAGACUGCGGGUUCGAGUCCCGUACGGAGCG [U26A U35G A37U A70G] to GUUCCGUUGGCGUAAUGGUAACGCGCCUCCCUCCUAAGGAGAAGGCUGCGGGUUCGAGUCCCGUACGGUACG [U26C A45G A69U], the yeast fitness rises from ≤ 0.5 to 0.647.

Going from GUUCCGUUGGCGUAAUGGUAACGCGACUCCCUCCUAAGGAGAAGACUGCGGGUUCGACUCCUGUACGGAACG [U26A G58C C62U] to GUUCCGUUGGCGUAAUGGUAACGCGACUCCCUCCUAAGGAGAAGACUGCGGGUUCGAGUCCCGUAAGGAUCG [U26A C66A A70U], the yeast fitness falls from 0.659 to ≤ 0.5.

Compared with GUUCCGUUGGCGUAAUGGUAACGCGACUCCCUCCUAAGGAGAAGACUGCGGAUUCGAGUCCCGUACGGAACG [U26A G52A], GUUCCGUUGGCGUAAUGGUAACGCGACACCUUCCUAAGGAGAAGACUGCGGGUUCGAGUCCCCUACGGAACG [U26A U28A C31U G63C] is lower in yeast fitness: 0.666 for the first, ≤ 0.5 for the second.

First: GUUCCGUUGGCGUAAUGGUAACGCGACUCCCUCCUAAGGAGAAGACUGCGGGUUCGAGCCCCGUAUGGAACG [U26A U59C C66U]
Second: GUUCCGUUGGCGUAAUGGUAACGCGACUCCCUCCUAAGGAGAAGACUGCGGGUUCGAGUUCCGUACGGAACG [U26A C60U]
The yeast fitness of the first is lower: 0.564 for the first, 0.744 for the second.

Compared with GUUCCGUUGGCGUAAUGGUAACGCGCCUCCCUCCUAAGGAGAAGACUGCGGGUUCGAGUCCCGUACGGCACG [U26C A69C], GUUCCGUUGGCGUAAUGGUAACGCGACUCCCUCCUAACGAGAAGACUGCGGGUUCGACUCCCGAACGGAACG [U26A G38C G58C U64A] is lower in yeast fitness: 0.885 for the first, ≤ 0.5 for the second.

First: GUUCCGUUGGCGUAAUGGUAACGCGACACCUUCCUAAGGAGAAGACUGCGGGUUCAAGUCCCGUAGGGAACG [U26A U28A C31U G56A C66G]
Second: GUUCCGUUGGCGUAAUGGUAACGCGCCUCCCUCCUUAGGAGAAGACUGCGGGUUCGAGUCCCGUACGGAACG [U26C A36U]
The yeast fitness of the first is lower: ≤ 0.5 for the first, 0.608 for the second.

GUUCCGUUGGCGUAAUGGUAACGCGACUCCCUCCUAAGGAGAAGACUAGGGGUUCGAGUCCCGUACGGAUCG [U26A G48A C49G A70U] and GUUCCGUUGGCGUAAUGGUAACGCGACUCCCUCCUAAGUAGAAGCCUGCGGGUUCGAGUCCCGUACGGAACG [U26A G39U A45C] cannot be ordered by yeast fitness: ≤ 0.5 for the first, ≤ 0.5 for the second.

First: GUUCCGUUGGCGUAAUGGUAACGCGACUCCCUCCUAAGGAGAAGACUGCGGGUUCAAGUCCCGUACGGAACG [U26A G56A]
Second: GUUCCGUUGGCGUAAUGGUAACGCGCUUCCCUCCUAAGGAGAAGACUGCGGGUGCAAGUCCCGUACGGAACG [U26C C27U U54G G56A]
The yeast fitness of the first is higher: 1.02 for the first, 0.54 for the second.

First: GUUCCGUUGGCGUAAUGGUAACGCGCCUCCCUCCUAAGGAGGAGACUGCGGGUUCGAGUCCCGUACUGAACG [U26C A42G G67U]
Second: GUUCCGUUGGCGUAAUGGUAACGCGACUCCCUCCUAAGGAGAAGACUGCUGGUUCGAGUCCCGUACGGAACG [U26A G50U]
The yeast fitness of the first is lower: 0.647 for the first, 0.805 for the second.

First: GUUCCGUUGGCGUAAUGGUAACGCGCAUCCCUCCUAAGGAGAAGACUGCGGGUUCGAGUCCCGUACGGAACG [U26C C27A]
Second: GUUCCGUUGGCGUAAUGGUAACGCGCCUCCCUCCUAAGGGGAAGACUGCGGGUUCGAGUCCCGUAUGGAACG [U26C A40G C66U]
The yeast fitness of the first is higher: 0.859 for the first, 0.563 for the second.

Compared with GUUCCGUUGGCGUAAUGGUAACGCGACUCCCUCCUAAGGAGAAGACUGCGGGUUUGAGUCCCGUACGGAACG [U26A C55U], GUUCCGUUGGCGUAAUGGUAACGCGCCUCCCUCCUAAGGAGAUGACUGCAGGUUCGAGUCCCGUACGAAACG [U26C A43U G50A G68A] is lower in yeast fitness: 0.65 for the first, ≤ 0.5 for the second.

Compared with GUUCCGUUGGCGUAAUGGUAACGCGCCUCCCUCCUAAGGAGAAGGCUGCGGGUUCGAGUCCCGUACGGAACG [U26C A45G], GUUCCGUUGGCGUAAUGGUAACGCGACUCCCCCCUAAGGAGAAGACUGCGGGAUCGAGUCCCGUACGGAACG [U26A U32C U53A] is lower in yeast fitness: 0.966 for the first, ≤ 0.5 for the second.

Going from GUUCCGUUGGCGUAAUGGUAACGCGCUUCCCUCCUAAGGAGAAGACUGCGGGUUCGAGCCCCGUACGGAACG [U26C C27U U59C] to GUUCCGUUGGCGUAAUGGUAACGCGCCUCCCUCCUAAGGAGAGGACUGCGGGUUCGAGUCCCGUACGGAACG [U26C A43G], the yeast fitness rises from 0.702 to 1.01.

Going from GUUCCGUUGGCGUAAUGGUAACGCGCCUCCCUCCUAAGGAGACGACUGCGGGUUCGAGUCCCGUACGGAACG [U26C A43C] to GUUCCGUUGGCGUAAUGGUAACGCGCCUCCCUCCUAAGGAGGAGACUGCGGGUUCGAGUCCCGUACGGAACG [U26C A42G], the yeast fitness rises from 0.952 to 1.08.

Going from GUUCCGUUGGCGUAAUGGUAACGCGCCUCCCUCCUUAGGAGAAGUCUGCGGCUUCGUGUCCCGUACGGAACG [U26C A36U A45U G52C A57U] to GUUCCGUUGGCGUAAUGGUAACGCGACUCCCUCCUAAGGAGAAGACUGCGGGUUCGAUUCCCGUACGGAACG [U26A G58U], the yeast fitness rises from ≤ 0.5 to 1.03.

First: GUUCCGUUGGCGUAAUGGUAACGCGACUCCCUCCUAAGGAGAAGACUGCGGGUUCGACUCCCGUACGGAACG [U26A G58C]
Second: GUUCCGUUGGCGUAAUGGUAACGCGACCCGCUCCUAAGGAGAAGACUGCGGGUUCGAGUCCAGUACGGAACG [U26A U28C C30G C62A]
The yeast fitness of the first is higher: 0.98 for the first, ≤ 0.5 for the second.
